According to ChEMBL document CHEMBL2146464, “Structure-activity relationship study of nitrosopyrimidines acting as antifungal agents” (Bioorg Med Chem, 2012):
Calls of active or inactive are those of the source.

Columns and labels:
Assay type in all cases: functional, organism-based
Cryptococcus neoformans = experiment: Antifungal activity against Cryptococcus neoformans ATCC 32264 at 0.98 to 250 ug/mL after 48 hrs by NCCLS broth microdilution method
Procedure, shortened: (§1)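 Yeast MIC by NCCLS M27-A3 broth microdilution in RPMI-1640 buffered to pH 7.0 with MOPS. Twofold dilutions of 250–0.98 µg/mL, final DMSO ≤1%. Inoculum 1–5 × 10³ CFU/mL. Incubated at 30 °C in a moist dark chamber. Read visually at 48 h. MIC100 is the lowest concentration with no visible growth versus drug-free control.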

Candida albicans = experiment: Antifungal activity against Candida albicans ATCC 10231 at 0.98 to 250 ug/mL after 48 hrs by NCCLS broth microdilution method; procedure, shortened: as §1
Candida tropicalis = experiment: Antifungal activity against Candida tropicalis at 0.98 to 250 ug/mL after 48 hrs by NCCLS broth microdilution method; procedure, shortened: as §1
Aspergillus fumigatus = experiment: Antifungal activity against Aspergillus fumigatus ATCC 26934 at 0.98 to 250 ug/mL by NCCLS broth microdilution method
Procedure, shortened: (§2)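 MIC by broth microdilution per NCCLS M27-A3/M38-A2 in RPMI-1640 buffered to pH 7.0 with MOPS. Twofold dilutions from 250–0.98 µg/mL, final DMSO ≤1%. Inoculum 1–5 × 10³ CFU/mL. Incubated in a moist dark chamber, 30 °C for Aspergillus and 28–30 °C for dermatophytes. Read visually when control growth allowed. Endpoint is the lowest concentration giving total inhibition of visible growth (MIC100).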

Trichophyton rubrum = experiment: Antifungal activity against Trichophyton rubrum CCC 110 at 0.98 to 250 ug/mL by NCCLS broth microdilution method; procedure, shortened: as §2
Aspergillus niger = experiment: Antifungal activity against Aspergillus niger ATCC 9029 at 0.98 to 250 ug/mL by NCCLS broth microdilution method; procedure, shortened: as §2
Aspergillus flavus = experiment: Antifungal activity against Aspergillus flavus ATCC 9170 at 0.98 to 250 ug/mL by NCCLS broth microdilution method; procedure, shortened: as §2
Nannizzia gypsea = experiment: Antifungal activity against Microsporum gypseum CCC 115 at 0.98 to 250 ug/mL by NCCLS broth microdilution method; procedure, shortened: as §2
[1] = test system: Trichophyton mentagrophytes; experiment: Antifungal activity against Trichophyton mentagrophytes ATCC 9972 at 0.98 to 250 ug/mL by NCCLS broth microdilution method; procedure, shortened: as §2

Measured: Activity

CCCCNc1nc(N)nc(Nc2ccccc2)c1N=O
inactive: all assays above

COc1nc(NCCOC(C)=O)nc(Nc2cccc(Cl)c2)c1N=O
inactive: all assays above

CCOC(=O)C(Cc1ccccc1)Nc1nc(N)nc(OC)c1N=O (centres undefined)
inactive: all assays above

CCOC(=O)C(C)Nc1nc(N)nc(OC)c1N=O (centres undefined)
inactive: all assays above

Nc1nc2c(c(OCC3CCCCC3)n1)NC(=O)[C@H](Cc1ccccc1)N2
inactive: all assays above

COc1nc(N)nc2c1NC(=O)[C@H](Cc1ccccc1)N2
inactive: all assays above

COc1nc(NCCOC(C)=O)nc(Nc2ccccc2)c1N=O
inactive: all assays above

COc1nc(N)c(N=O)c(=O)n1Cc1ccccc1
inactive: all assays above

CCOC(=O)[C@H](Cc1ccccc1)Nc1nc(N)nc(OCC2CCCCC2)c1N=O
inactive: all assays above

COc1nc(NCCO)nc(Nc2ccccc2)c1N=O
inactive: all assays above

CCOC(=O)CNc1nc(N)nc(OC)c1N=O
inactive: all assays above
